A short description of data set [1]: Plasma pharmacokinetics after intravenous. The class given is in vivo, Sprague Dawley rats. The note with it: rat, 2.5 mg i.v., plasma sampled for 3 days. In a few lines:
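Adult male Sprague Dawley rats (350-400 g) under isoflurane (5% induction, 1%-3% maintenance) got one internal jugular injection. Blood was taken by terminal cardiac puncture from 0 to 72 h (N = 3 per time) and plasma separated cold. Levels were measured in duplicate by LC-MS/MS after protein precipitation with analog internal standard (curve 1.0-500 ng/mL). Data were fitted with a three-compartment naïve-pooled model, extended least-squares, variance-weighted.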

The nature of another data set: Urinary excretion. The class given is in vivo, Sprague Dawley rats. The note with it: rat, i.v., urine from bladder.
For data set [2] the following is noted: cited from earlier work.
The conditions of data set [3]: 3 hours, or 1, 2, 3, and 7 days after injection; cited from earlier work.

Peptide text beside a SMILES is read from it. * marks the point of attachment. Lauroyl = CCCCCCCCCCCC(=O)*

Consider `CCCCCCCCCCCC(=O)NCCCC[C@H](NC(=O)[C@@H](NC(=O)[C@@H](NC(=O)[C@H](C)NC(=O)[C@H](C)NC(=O)[C@H](CCCCN)NC(=O)[C@H](CCCCN)NC(=O)[C@H](CS)NC(=O)[C@H](CCCCN)NC(=O)[C@@H]1CCCN1C(=O)[C@H](CC(C)C)NC(=O)[C@@H](NC(=O)[C@H](Cc1c[nH]c2ccccc12)NC(=O)[C@H](CC(C)C)NC(=O)[C@@H](N)CCCCN)C(C)C)C(C)C)C(C)C)C(N)=O` [collagen‐targeted PA] (H-KLWVLPKCKKAAVVK(Lauroyl)-NH2), for which the “observed terminal half-life (not to be interpreted as elimination half-life)” value in data set [1] is 42.6 h. For the same molecule, the “presence of the target peptide in urine by LC-MS/MS” value in the data set “Urinary excretion” is “did not show the presence of the target peptide”. Besides, the “CAC for this fiber” value in data set [2] is “below 1 µM”. For the same molecule, the “critical aggregation concentration (CAC)” value in data set [2] (collagen-targeted PA with Alexa Fluor 546, nanofibers at neutral pH) is recorded as below 300 nM. Further, the “liver function profiles, coagulation panel, or chemistry panel” value in data set [3] is “no change”.

The record behind these values is publication PMC7580710 (Pharmacology Research & Perspectives, 2020).
